Laboratory results from ChEMBL document CHEMBL4477183, “Antimicrobial Peptide from the Wild Bee Hylaeus signatus Venom and Its Analogues: Structure-Activity Study and Synergistic Effect with Antibiotics” (J Nat Prod, 2016).
In brackets after ≈: the same amount, converted by molar mass. Non-standard residues stand in square brackets, D forms with d. Residues, ends and D or L forms follow the SMILES beside them.

Key:
Staphylococcus aureus [1] = experiment: Antimicrobial activity against Staphylococcus aureus clinical isolates from university hospital in Motol assessed as reduction in bacterial growth after 20 hrs by drop diffusion test; format: functional
Escherichia coli = experiment: Antimicrobial activity against Escherichia coli assessed as reduction in bacterial growth after 20 hrs by […]; format: functional
Method in brief: (§1)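 Broth microdilution in LB (YPG for C. albicans) with 2-fold serial dilutions, final 0.1–100 μM. Mid-log cells grown 3–5 h at 37 °C were added at about 5 × 10^5 cfu/mL, then incubated 20 h at 37 °C with shaking. A540 was read every 15 min to build growth curves. Medium with cells served as growth control; at least three runs in duplicate.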

Pseudomonas aeruginosa [2] = experiment: Antimicrobial activity against Pseudomonas aeruginosa 5482 assessed as reduction in bacterial growth after 20 hrs […]; format: functional; details: Pseudomonas aeruginosa, 5482, 20 h; method in brief: as §1
Pseudomonas aeruginosa [3] = experiment: Antimicrobial activity against Pseudomonas aeruginosa clinical isolates assessed as reduction in bacterial growth after 20 hrs by […]; format: functional; method in brief: as §1
[4] = Hemolytic activity in human type RBC after 1 hr; format: ADME, cell-based, Erythrocyte; details: red blood cells (erythrocytes), read-out: LC50
Method in brief: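 Peptides at 2.5–400 μM were incubated with a 4% suspension of human erythrocytes in physiological solution for 1 h at 37 °C, then centrifuged at 250g for 5 min; supernatant A540 was read. Saline-treated cells gave 0% lysis and 0.2% Triton X-100 gave 100%. LC50 is the concentration lysing 50% of cells; duplicates in at least two independent experiments.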

Candida albicans = experiment: Antifungal activity against Candida albicans assessed as reduction in fungal growth after 20 hrs by […]; format: functional; method in brief: as §1
Micrococcus luteus = experiment: Antimicrobial activity against Micrococcus luteus assessed as reduction in bacterial growth after 20 hrs by […]; format: functional; method in brief: as §1
Bacillus subtilis = experiment: Antimicrobial activity against Bacillus subtilis assessed as reduction in bacterial growth after 20 hrs by […]; format: functional; method in brief: as §1
Staphylococcus aureus [5] = experiment: Antimicrobial activity against Staphylococcus aureus clinical isolates assessed as FIC index in presence of amoxicillin after 20 hrs by drop diffusion test; format: functional
Pseudomonas aeruginosa [6] = experiment: Antimicrobial activity against Pseudomonas aeruginosa clinical isolates assessed as FIC index in presence of tetracycline after 20 hrs by drop diffusion test; format: functional
Pseudomonas aeruginosa [7] = experiment: Antimicrobial activity against Pseudomonas aeruginosa clinical isolates assessed as FIC index in presence of rifampicin after 20 hrs by drop diffusion test; format: functional
Staphylococcus aureus [8] = experiment: Antimicrobial activity against Staphylococcus aureus 6271 assessed as reduction in bacterial growth after 20 hrs by broth microdilution assay; details: Staphylococcus aureus, 6271, 20 h
[9] = tested on: Staphylococcus epidermidis; experiment: Antimicrobial activity against Staphylococcus epidermidis assessed as reduction in bacterial growth after 20 hrs by broth microdilution assay
Staphylococcus aureus [10] = experiment: Antimicrobial activity against Staphylococcus aureus clinical isolates from Liberec regional hospital assessed as reduction in bacterial growth after 20 hrs by broth microdilution assay

Compound	MIC (Staphylococcus aureus [1]) [µM]	MIC (Escherichia coli) [µM]	MIC (Pseudomonas aeruginosa [2]) [µM]	MIC (Pseudomonas aeruginosa [3]) [µM]	HC50 at 1 h [4] [µM]	MIC (Candida albicans) [µM]	MIC (Micrococcus luteus) [µM]	MIC (Bacillus subtilis) [µM]	fractional inhibitory concentration index (FICI) (Staphylococcus aureus [5])	fractional inhibitory concentration index (FICI) (Pseudomonas aeruginosa [6])	fractional inhibitory concentration index (FICI) (Pseudomonas aeruginosa [7])	MIC (Staphylococcus aureus [8]) [µM]	MIC [9] [µM]	MIC (Staphylococcus aureus [10]) [µM]
CC[C@@H](C)[C@@H](NC(=O)CN)C(=O)N[C@H](CC(C)C)C(=O)N[C@H](CO)C(=O)N[C@H](CO)C(=O)N[C@H](CC(C)C)C(=O)N[C@H](CC(C)C)C(=O)N[C@H](CCCCN)C(=O)N[C@H](CCCCN)C(=O)N[C@H](CC(C)C)C(=O)N[C@H](CCCCN)C(=O)N[C@H](CCCCN)C(=O)N[C@@H](C(=O)N[C@@H](C(=O)N[C@H](C)C(=O)N[C@H](CCCCN)C(N)=O)[C@H](C)CC)[C@H](C)CC (H-G[dI][dL][dS][dS][dL][dL][dK][dK][dL][dK][dK][dI][dI][dA][dK]-NH2)	6.3 (≈ 11 µg/mL)	4.5 (≈ 7.89 µg/mL)	4.5 (≈ 7.89 µg/mL)	9.7 (≈ 17 µg/mL)	333	9 (≈ 15.8 µg/mL)	≤ 3	≤ 7	0.63	0.75	0.3	5.7 (≈ 9.99 µg/mL)	3.2 (≈ 5.61 µg/mL)	2.6 (≈ 4.56 µg/mL)
CC[C@@H](C)[C@@H](NC(=O)CN)C(=O)N[C@H](CC(C)C)C(=O)N[C@H](CO)C(=O)N[C@H](CO)C(=O)N[C@H](CC(C)C)C(=O)N[C@H](Cc1c[nH]c2ccccc12)C(=O)N[C@H](CCCCN)C(=O)N[C@H](CCCCN)C(=O)N[C@H](CC(C)C)C(=O)N[C@H](CCCCN)C(=O)N[C@H](CCCCN)C(=O)N[C@@H](C(=O)N[C@@H](C(=O)N[C@H](C)C(=O)N[C@H](CCCCN)C(N)=O)[C@H](C)CC)[C@H](C)CC (H-G[dI][dL][dS][dS][dL][dW][dK][dK][dL][dK][dK][dI][dI][dA][dK]-NH2)	3.2 (≈ 5.84 µg/mL)	5 (≈ 9.13 µg/mL)	6.7 (≈ 12.2 µg/mL)	8.8 (≈ 16.1 µg/mL)	191	8 (≈ 14.6 µg/mL)	≤ 3	≤ 7	0.73	0.58	0.29	6.3 (≈ 11.5 µg/mL)	1.7 (≈ 3.1 µg/mL)	2.9 (≈ 5.29 µg/mL)
CC[C@@H](C)[C@@H](NC(=O)CN)C(=O)N[C@H](CCSC)C(=O)N[C@H](CO)C(=O)N[C@H](CO)C(=O)N[C@H](CC(C)C)C(=O)N[C@H](CCSC)C(=O)N[C@H](CCCCN)C(=O)N[C@H](CCCCN)C(=O)N[C@H](CC(C)C)C(=O)N[C@H](CCCCN)C(=O)N[C@H](CCCCN)C(=O)N[C@@H](C(=O)N[C@@H](C(=O)N[C@H](C)C(=O)N[C@H](CCCCN)C(N)=O)[C@H](C)CC)[C@H](C)CC (H-G[dI][dM][dS][dS][dL][dM][dK][dK][dL][dK][dK][dI][dI][dA][dK]-NH2)	16 (≈ 28.6 µg/mL)	6.3 (≈ 11.3 µg/mL)	3.2 (≈ 5.72 µg/mL)	8.5 (≈ 15.2 µg/mL)	> 400	8 (≈ 14.3 µg/mL)	≤ 3	≤ 7	0.54	0.67	0.32	13 (≈ 23.2 µg/mL)	2.2 (≈ 3.93 µg/mL)	7 (≈ 12.5 µg/mL)
CC1(C)S[C@@H]2[C@H](NC(=O)[C@H](N)c3ccc(O)cc3)C(=O)N2[C@H]1C(=O)O [AMOXICILLIN]	3.5 (≈ 1.28 µg/mL)	2.7 (≈ 0.987 µg/mL)	> 100	> 100								17 (≈ 6.21 µg/mL)	35 (≈ 12.8 µg/mL)	35 (≈ 12.8 µg/mL)
H-GILSSLLKKLKKIIAK-NH2	5	8	5	7.5	284	10	≤ 3	≤ 7	0.69	0.54	0.39	16	1.8	3.8
H-GILSSLLKKLKKWIAK-NH2	4	4	8	21	115	16	≤ 3	≤ 7	0.56	0.63	0.27	8	1.6	2.6
H-GILSSLLKKWKKIIAK-NH2	20	7.5	5	7.1	> 400	11	≤ 3	≤ 7	0.44	0.58	0.42	20	2.7	7.8
H-GILSSLWKKPKKIIAK-NH2	> 100	> 100	98	> 100	> 400	> 100	5.8	49				> 100	> 100	> 100
H-GIMISLMKKLAAHIAK-NH2	65	12	47	> 100	320	12	≤ 3	≤ 7				43	8.8	35
H-GIMSSLMKKLAAHIAK-NH2	64	15	20	68	> 400	18	≤ 3	≤ 7		0.56	0.26	63	13	53
H-GIMSSLMKKLAAHIKK-NH2	90	20	23	46	> 400	5	≤ 3	≤ 7				85	11	77
H-GIMSSLMKKLAAIIAK-NH2	10	3.6	8	17	93	8.4	≤ 3	≤ 7	0.56	0.76	0.51	7.2	5	10
H-GIMSSLMKKLAKHIAK-NH2	63	15	7.9	20	> 400	14	≤ 3	≤ 7	0.31	0.54	0.25	63	6.2	35
H-GIMSSLMKKLAKIIAK-NH2	10	3.7	4.5	9.3	88	11	≤ 3	≤ 7	0.5	0.79	0.43	9	5	5.2
H-GIMSSLMKKLAKIIKK-NH2	17	15	5.2	10	> 400	7.6	≤ 3	≤ 7	0.38	0.54	0.42	33	2.9	8.6
H-GIMSSLMKKLKAHIAK-NH2	> 100	30	26	47	> 400	23	≤ 3	≤ 7		0.31	0.21	> 100	16	> 100
H-GIMSSLMKKLKKHIAK-NH2	> 100	26	6.4	17	> 400	12	≤ 3	≤ 7		0.39	0.23	> 100	10	> 100
